ABHD4 inh: inhibitors of mouse ABHD4; Q8VD66; purified mABHD4, FP-Rh probe fluorescence polarization; inhibition, % at 8.92 µM; 370,000 tested, 0.54% active; AID 720543;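 active = inhibition exceeding the mean over every tested compound plus 3 SD, cut at about 30% in these data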;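 note: 0% = plate median of compound wells and 100% = S159A mutant with DMSO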
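System: mouse ABHD4 enzyme, wild type / Medium: HEPES pH 7.0, NaCl, Pluronic buffer / Reagent: FP-Rh activity-based fluorescent probe / Control set: S159A mutant high control, sample median low control / Detection: fluorescence polarization with parallel and perpendicular emission, 525/598 nm / Schedule: 45 min + 60 min at 25 °C / Compound dosing: 8.92 µM, single dose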
SIAE primary: inhibitors of human sialic acid acetylesterase SIAE; 370,000 tested, 0.69% active; inhibition, % at 9.66 µM; Q9HAT2; SIAE FP-Rh probe binding, fluorescence polarization;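 active = inhibition above a cutoff: mean of compounds within the control limits plus 3 SD of those, cut at about 17% in these data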;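 note: 0% = plate median of compound wells and 100% = probe without SIAE protein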
Target sequence (Q9HAT2 whole entry, looked up): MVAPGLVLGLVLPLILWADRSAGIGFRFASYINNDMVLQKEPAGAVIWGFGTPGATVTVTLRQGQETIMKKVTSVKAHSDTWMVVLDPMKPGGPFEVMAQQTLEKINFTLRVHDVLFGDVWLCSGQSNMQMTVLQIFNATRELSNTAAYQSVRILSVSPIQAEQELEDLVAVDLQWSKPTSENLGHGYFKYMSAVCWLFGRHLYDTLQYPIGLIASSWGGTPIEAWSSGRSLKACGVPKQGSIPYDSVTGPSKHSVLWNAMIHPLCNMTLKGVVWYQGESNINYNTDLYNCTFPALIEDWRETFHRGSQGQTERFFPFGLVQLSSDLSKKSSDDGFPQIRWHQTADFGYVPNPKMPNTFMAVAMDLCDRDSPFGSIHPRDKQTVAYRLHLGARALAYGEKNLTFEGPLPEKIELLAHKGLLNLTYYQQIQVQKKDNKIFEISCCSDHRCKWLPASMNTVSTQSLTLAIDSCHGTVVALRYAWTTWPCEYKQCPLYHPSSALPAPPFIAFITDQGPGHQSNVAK
TCR-CD3 inh: human TCR-CD3 binding inhibition | TAMRA-labeled TCR probe fluorescence, biochemical | inhibition, % at 9.4 µM | 360,000 tested, 0.37% active; in the data active = inhibition above about 19%;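 note: recombinant mutant TCR 2C K166C tagged with TAMRA read by polarization; 0% = receptor in buffer alone and 100% = receptor with positive control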
HTRA1 inh: blocks human HTRA1 serine peptidase; Q92743; recombinant HTRA1, FP-rhodamine activity-based probe, fluorescence polarization; inhibition, % at 5.96 µM; 340,000 tested, 0.5% active; in the data active = inhibition above about 36%;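 note: 0% = enzyme with DMSO and 100% = wells lacking enzyme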
DAGLB inhibitor: diacylglycerol lipase beta (human) inhibition | AID 504411 | inhibition, % at 5.17 µM | HEK293T DAGLB membrane lysate, EnzChek fluorogenic substrate | 340,000 tested, 0.059% active | Q8NCG7; in the data active = inhibition above about 34%;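 note: 0% = enzyme with vehicle and 100% = wells lacking enzyme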
SIAE confirm: confirmation of human SIAE inhibitors; shares compounds with SIAE primary; SIAE FP-Rh activity-based probe, fluorescence polarization; inhibition, % at 9.66 µM; 2,300 tested, 13% active;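 active = mean inhibition of the replicates above the hit cutoff set in the primary screen, cut at about 17% in these data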;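 note: 0% = SIAE with DMSO and probe and 100% = probe without SIAE; inhibitors lower polarization as more probe stays unbound to SIAE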
Numbers without * were called inactive; nt = not tested or not shown. A selection: hits, their analogues and other compounds. The true share with any hit is near 1.6%.

SMILES	ABHD4 inh	SIAE primary	TCR-CD3 inh	HTRA1 inh	DAGLB inhibitor	SIAE confirm
Cc1[nH]n(-c2ccccc2)c(=O)c1Sc1ccc(Cl)cc1	1	-5	-3	-7	5	nt
O=[N+]([O-])c1cccc(CN2CCN(c3cccc4[nH]ccc34)CC2)c1	3	20*	1	2	-2	-2
COc1ccc(NC(=O)CN(C)C(=O)CCSc2ccc(F)cc2)cc1	-4	19*	-1	-2	2	1
CC(=O)Nc1ccc(S(=O)(=O)N2CCCC(C(=O)O)C2)cc1 (stereo not drawn)	2	8	8	5	-3	nt
Cn1cc(CN2CCC(C(=O)N3CCCC3)CC2)c(-c2ccccc2F)n1	2	-5	10	1	1	nt
CCC(=O)OCCCN1CCC2(CCC(c3ccccc3)CC2)C1=O (stereo not drawn)	0	-4	nt	nt	nt	nt
Nc1ncnc2c1ncn2[C@@H]1O[C@H](C(=O)N[C@@H](CCc2ccccc2)C(=O)N2CCN(C(=O)N3CCOCC3)CC2)[C@@H](O)[C@H]1O	5	70*	0	nt	nt	73*
COc1ccc(N2CCN(C(=O)CSc3nnnn3C3CC3)CC2)cc1	-1	19*	-1	11	-1	-2
CC1CN(S(=O)(=O)c2cccc(C(=O)N(Cc3nnc(-c4ccccc4Cl)o3)C3CC3)c2)CC(C)O1 (stereo not drawn)	1	17*	-11	2	0	-2
CCc1ccc(NC(=O)C(C)Sc2nnc(CN3CCCC3)o2)cc1 (stereo not drawn)	0	19*	-1	4	-3	2
Cc1ccc(N(CC(=O)NC2CCCC2)C(=O)CCC(=O)Nc2nccs2)cc1C	2	18*	6	5	0	1
COc1cccc(NC=C2C(=O)OC3(CCCCC3)OC2=O)c1	21	1	0	-6	2	nt
CCC(C(=O)Nc1ccccc1N1CCCC1)c1ccccc1Cl (stereo not drawn)	4	3	nt	nt	nt	nt
CC1(NC(=O)Nc2cccc3ccccc23)CCS(=O)(=O)C1 (stereo not drawn)	-10	22*	3	4	-3	1
C=CCOc1ccc(/C=N/NC(=O)c2cc3c(OC)cc(OC)cc3[nH]2)cc1	-5	27*	1	21	-4	-18
O=S(=O)(c1ccc(Cl)c(NC(=S)N/N=C/c2ccc(O)cc2)c1)N1CCOCC1	2	18*	-1	-19	0	5
COc1cc(NC(=O)CSc2nc3ncnc(N)c3[nH]2)c(C(=O)O)cc1OC	-5	18*	-1	-3	-3	1
COc1ccc(-c2nnn(CC(=O)N3CCN(c4ccc(F)cc4)CC3)n2)cc1	2	-4	5	5	0	nt
CCOC(=O)N1N=C(C)CC1(O)c1ccccc1 (stereo not drawn)	-1	-1	3	-3	-1	nt
COC(=O)[C@]12C[C@H](CC(=O)N3CCN(C(=O)C4CC4)CC3)C(=O)N(Cc3cccc4ccccc34)C1=C[C@H](C(C)(C)C)O[C@@H]2C	-3	3	nt	nt	nt	nt
Cc1ccc(NC(=O)Cc2ccc(F)cc2)c(S(=O)(=O)N2CCOCC2)c1	2	0	nt	nt	nt	nt
Cc1ccc(C(=O)N2NC(c3ccc(F)cc3)C3C(=O)N(c4ccc(C)cc4)C(=O)C32)cc1 (stereo not drawn)	1	2	1	-12	-2	nt
CC(C)[C@H]1COc2c3ccccc3nn21	-4	5	nt	nt	nt	nt
Cc1ccc(C2(C)NC(=O)N(CC(=O)Nc3ccc(N4CCOCC4)cc3N3CCOCC3)C2=O)cc1 (stereo not drawn)	-3	19*	4	-1	-6	1
COc1ccc(/C=C2\N=C3CCCCCN3C2=O)cc1OC	-2	110*	-2	11	2	5
SMILES	ABHD4 inh	SIAE primary	TCR-CD3 inh	HTRA1 inh	DAGLB inhibitor	SIAE confirm
Cc1ccccc1NC(=O)OC1CC2CC1[C@H]1CCCCN1[C@H]2Cc1ccccc1 (stereo partly drawn)	-6	-2	nt	nt	nt	nt
Cc1cc(OC(=O)c2cc(F)c(F)cc2Cl)nc(C)n1	7	19*	-1	7	-2	3
O=[N+]([O-])c1ccccc1/C=N/n1c(-c2cccnc2)n[nH]c1=S	6	17*	3	-1	-1	0
COc1ccc(NC(=O)c2cc3ccccc3cc2OC)cc1	3	-9	3	-18	-4	nt
COc1ccccc1Nc1ccc(NC(=O)c2cccc([N+](=O)[O-])c2C)cc1	5	18*	-5	20	15	5
CCN=C1NC(c2ccc(C(F)(F)F)cc2)C(C(=O)OC)=C(C)N1Cc1ccccc1C(F)(F)F (stereo not drawn)	10	0	-2	nt	nt	nt
C=CCn1c(SCC(=O)O)nnc1-c1ccco1	-1	-5	nt	nt	nt	nt
CCc1nc(C)cn1S(=O)(=O)c1cc(C)c(OC)c(C)c1C	4	37*	5	-1	-3	-2
CC(C)Cn1c(/C=N/Nc2nc3ccccc3[nH]2)nc2ccccc21	26	7	-5	30	3	nt
O=C1[C@@H](CCc2ccccc2)[C@@H]2c3ccccc3C=NN2[C@@H]2c3ccccc3C=NN12	-7	18*	nt	nt	nt	7
O=C(Nc1nnc(-c2cccs2)o1)c1ccco1	2	19*	-1	12	-3	4

Screens from PubChem BioAssay.
